Source: the array DNA melting data of Ke et al. (doi:10.1101/2024.01.08.574731)

How the values were obtained:
[1] = folding enthalpy; higher = less favourable; fluorescence melt of hairpins on a sequencing array, two-state fit; conditions: sodium 0.088 M
Outline: (§1)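 To match UV melts, fitted temperatures were raised by 9.35 °C. These fits were bootstrapped two-state models that gave melting temperature and folding enthalpy, combined by inverse variance over four replicates. The input was normalised Cy3 fluorescence of library hairpins with annealed Cy3 and quencher oligos on a sequenced MiSeq flow cell, imaged in 50 mM Na-HEPES pH 8.0, 25 mM NaCl in 2.5 °C steps up to 60 °C.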

[2] = melting temperature; fluorescence melt of hairpins on a sequencing array, two-state fit, raised by 9.35 °C to match UV melts; conditions: sodium 0.088 M
Outline: as §1

Row | Sequence | folding enthalpy [1] | Tm [2]
1 | GTGGTACGAAAGTAACAC (((.(((....))).))) | -40.3 kcal/mol | 58.2 °C
2 | GTGGTACGAAAGTATCAC (((.(((....))).))) | -47.3 kcal/mol | 54.2 °C
3 | GTGGTAGGAAACTACTGC (..((((....))))..) | -18.2 kcal/mol | 36.1 °C
4 | GTGGTAGGAAACTGCTAC ((.(.((....)).).)) | -17.7 kcal/mol | 32.1 °C
5 | GTGGTCACGAAAGTGCAC (((..(((....)))))) | -16.1 kcal/mol | 39.9 °C
6 | GTGGTCCGAAAGGAACAC (((.(((....))).))) | -33.6 kcal/mol | 65.4 °C
7 | GTGGTCGAAAGACAACAC ((((((....)))..))) | -18.7 kcal/mol | 46.8 °C
8 | GTGGTCGAAAGACGCCAC ((((((....)))..))) | -15.9 kcal/mol | 39.6 °C
9 | GTGGTCGAAAGACTACAC ((((((....)))..))) | -15.7 kcal/mol | 48.2 °C
10 | GTGGTCGAAAGACTTCAC ((((((....)))..))) | -15.2 kcal/mol | 31.9 °C
11 | GTGGTCGGAAACGACCGC (.(((((....))))).) | -17.8 kcal/mol | 63 °C
12 | GTGGTCGGAAACGGCTAC ((.(.((....)).).)) | -25.8 kcal/mol | 44.5 °C
13 | GTGGTGGGAAACCGTCAC (((..((....))..))) | -19.8 kcal/mol | 38.4 °C
14 | GTGGTGGGAAACTACCGC (.(((.(....).))).) | -28.4 kcal/mol | 42.7 °C
15 | GTGGTGTCGAAAGACCAC (((..(((....)))))) | -16.8 kcal/mol | 47.6 °C
16 | GTGGTTCGAAAGAAACAC (((.(((....))).))) | -48.8 kcal/mol | 55.8 °C
17 | GTGGTTGGAAACAACCGC (.(((((....))))).) | -31 kcal/mol | 55.7 °C
18 | GTGGTTGGAAACAACTGC (..((((....))))..) | -17.6 kcal/mol | 43.4 °C
19 | GTGTAACCGAAAGGTCAC (((..(((....)))))) | -22.6 kcal/mol | 43.6 °C
20 | GTGTAAGGAAACTTACGC (.(((((....))))).) | -25.7 kcal/mol | 45.3 °C
21 | GTGTACCGAAAGGTCCAC (((.(((....))).))) | -31 kcal/mol | 48.1 °C
22 | GTGTACGAAAGTAAACAC ((((((....)))..))) | -25.1 kcal/mol | 42.6 °C
23 | GTGTACGAAAGTAGCAC ((((((....))).))) | -23.6 kcal/mol | 42.9 °C

Row | Sequence | folding enthalpy [1] | Tm [2]
24 | GTGTACGAAAGTAGTCAC ((((((....)))..))) | -12.2 kcal/mol | 30.9 °C
25 | GTGTACGGAAACGTGCAC (((.(((....))).))) | -28.3 kcal/mol | 55.3 °C
26 | GTGTAGCGAAAGCTCCAC (((.(((....))).))) | -31.7 kcal/mol | 48 °C
27 | GTGTAGCGAAAGCTTCAC (((.(((....))).))) | -32 kcal/mol | 51.8 °C
28 | GTGTAGGCGAAAGCCCAC (((..(((....)))))) | -17.4 kcal/mol | 44.5 °C
29 | GTGTAGGGAAACCTATGC (..((((....))))..) | -12.2 kcal/mol | 30.9 °C
30 | GTGTAGGGAAACCTGCAC (((.(((....))).))) | -29.7 kcal/mol | 50.3 °C
31 | GTGTATGGAAACACACAC ((((.((....)).)))) | -26.1 kcal/mol | 38.1 °C
32 | GTGTATGGAAACATACAC (((((((....))))))) | -42 kcal/mol | 57.2 °C
33 | GTGTCAGGAAACTGGCAC (((.(((....))).))) | -39.4 kcal/mol | 54.4 °C
34 | GTGTCATCGAAAGATCAC (((..(((....)))))) | -17.1 kcal/mol | 32.4 °C
35 | GTGTCCGAAAGGAGTCAC ((((((....)))..))) | -19.1 kcal/mol | 35 °C
36 | GTGTCCGAAAGGATGCAC ((((((....)))..))) | -15.8 kcal/mol | 42.9 °C
37 | GTGTCCGAAAGGATTCAC ((((((....)))..))) | -16.3 kcal/mol | 35.3 °C
38 | GTGTCCGGAAACGGATAC ((.((((....)))).)) | -38.6 kcal/mol | 53.3 °C
39 | GTGTCGCCGAAAGGCCAC (((..(((....)))))) | -15 kcal/mol | 44.4 °C
40 | GTGTCGCGAAAGCGTCAC (((.(((....))).))) | -31.9 kcal/mol | 63 °C
41 | GTGTCTGGAAACGGACAC (((((.(....).))))) | -41.3 kcal/mol | 54 °C
42 | GTGTGAACGAAAGTTCAC (((..(((....)))))) | -12.9 kcal/mol | 65.6 °C
43 | GTGTGAGGAAACTTACGC (.((.((....)).)).) | -17.7 kcal/mol | 33.7 °C
44 | GTGTGAGGAAACTTGCAC (((..((....))..))) | -28 kcal/mol | 35.1 °C
45 | GTGTGCGAAAGCACGCAC ((((((....)))..))) | -9.49 kcal/mol | 61.1 °C
46 | GTGTGCGAAAGCATTCAC ((((((....)))..))) | -15.8 kcal/mol | 38.3 °C

Row | Sequence | folding enthalpy [1] | Tm [2]
47 | GTGTGCGGAAACACACAC (((((.(....).))))) | -36.2 kcal/mol | 51.8 °C
48 | GTGTGCGGAAACGCGCAC (((.(((....))).))) | -27.7 kcal/mol | 67.7 °C
49 | GTGTGGGGAAACCTACGC (.((.((....)).)).) | -24.1 kcal/mol | 39.2 °C
50 | GTGTGTCGAAAGACTCAC (((.(((....))).))) | -40.9 kcal/mol | 53.2 °C
51 | GTGTGTGGAAACGTACAC ((((..(....)..)))) | -23.5 kcal/mol | 42 °C
52 | GTGTTACGAAAGTACCAC (((.(((....))).))) | -29.4 kcal/mol | 43.2 °C
53 | GTGTTAGAAATAACAC ((((((....)))))) | -28.6 kcal/mol | 47.1 °C
54 | GTGTTAGGAAACTAGCAC (((.(((....))).))) | -31.2 kcal/mol | 42.9 °C
55 | GTGTTCGAAAGAACCCAC ((((((....)))..))) | -11.7 kcal/mol | 33.1 °C
56 | GTGTTCGAAAGAATGCAC ((((((....)))..))) | -19.1 kcal/mol | 33.5 °C
57 | GTGTTCGAAAGAATTCAC ((((((....)))..))) | -10.3 kcal/mol | 28.8 °C
58 | GTGTTCGGAAACGAACGC (.(((((....))))).) | -30.3 kcal/mol | 59.6 °C
59 | GTGTTCGGAAACGGATAC ((.(.((....)).).)) | -25.8 kcal/mol | 33.6 °C
60 | GTGTTCTCGAAAGAGCAC (((..(((....)))))) | -24.7 kcal/mol | 41.8 °C
61 | GTGTTGCGAAAGCACAC (((.(((....)))))) | -33.8 kcal/mol | 56.3 °C
62 | GTGTTGCGAAAGCACCAC (((.(((....))).))) | -30.7 kcal/mol | 51.2 °C
63 | GTGTTGGGAAACCAATAC ((.((((....)))).)) | -41.5 kcal/mol | 45.7 °C
64 | GTGTTGGGAAACCAGTAC ((..(((....)))..)) | -11 kcal/mol | 25 °C
65 | GTGTTGGGAAACCGACAC ((((.((....)).)))) | -45.5 kcal/mol | 53.6 °C
66 | GTGTTTCGAAAGAACCAC (((.(((....))).))) | -30.7 kcal/mol | 43 °C
67 | GTGTTTGGAAACAAACGC (.(((((....))))).) | -32.3 kcal/mol | 51 °C
68 | GTTAAACGAAAGTTAAC (((.(((....)))))) | -17.2 kcal/mol | 34.6 °C
